From ChEMBL document CHEMBL1127367, “Antiproliferative properties of polyamine analogues: a structure-activity study” (J Med Chem, 1994)

Tests used:
[1] = system: L1210; assay: Compound was evaluated for its impact on putrescine (Put) levels after 48 hr at concentration 100 uM; assay type: functional, Mus musculus
[2] = system: L1210; assay: Compound was evaluated for its impact on spermine levels after 48 hr at concentration 100 uM; assay type: functional, Mus musculus
[3] = system: L1210; assay: Inhibition of radiolabeled spermidine uptake into L1210 cells in vitro.; assay type: functional, cell-based, Mus musculus
[4] = system: L1210; assay: In vitro inhibition of L1210 growth after 48 hours.; assay type: functional, cell-based; conditions: Mus musculus, L1210, 48 h
Procedure, shortened: (§1)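 Log-phase L1210 cultures (0.5–1.0 × 10^5 cells/mL) treated with analogue diluted in sterile water and filter-sterilized. After 48 h, cells were reseeded and grown a further 48 h for the 96 h point. Cells counted by Coulter counter. % growth = (treated − inoculum)/(untreated − inoculum) × 100.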

[5] = system: L1210; assay: In vitro inhibition of L1210 growth after 96 hours.; assay type: functional, cell-based; conditions: Mus musculus, L1210, 96 h; procedure, shortened: as §1
[6] = system: L1210; assay: Compound was evaluated for its impact on spermidine levels after 48 hr at concentration 500 uM; assay type: functional, Mus musculus
[7] = molecular target: T1, S-adenosylmethionine decarboxylase proenzyme 1 (Mus musculus) (UniProt P0DMN7); assay: Inhibition of S-Adenosyl-methionine decarboxylase (AdoMetDC) activity; assay type: functional; set-up: concentration or dose not given beside the values
T1 sequence (whole entry): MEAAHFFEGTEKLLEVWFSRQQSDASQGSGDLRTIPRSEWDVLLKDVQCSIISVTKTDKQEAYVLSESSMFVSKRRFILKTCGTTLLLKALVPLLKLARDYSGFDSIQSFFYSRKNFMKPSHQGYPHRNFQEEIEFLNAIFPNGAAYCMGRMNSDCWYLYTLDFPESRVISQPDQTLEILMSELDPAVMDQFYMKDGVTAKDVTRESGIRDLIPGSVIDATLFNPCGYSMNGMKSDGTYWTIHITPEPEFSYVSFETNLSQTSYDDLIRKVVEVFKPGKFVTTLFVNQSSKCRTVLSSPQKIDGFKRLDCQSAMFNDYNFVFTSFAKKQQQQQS

[8] = system: L1210; assay: Compound level in L1210 cells after 48 hours of incubation at initial concentration of 500 uM is expressed as nmol/10e6 cells; assay type: functional, Mus musculus; set-up: unit: nmol/10^6 cells
[9] = system: L1210; assay: Compound was evaluated for its impact on spermine levels after 48 hr at concentration 500 uM; assay type: functional, Mus musculus
[10] = molecular target: Spermidine/spermine N(1)-acetyltransferase (SAT) (Mus musculus) (UniProt Q6P8J2+P48026); assay: […] spermidine/spermine N1-Acetyltransferase (SSAT) activity; assay type: functional; set-up: concentration or dose not given beside the values
[11] = system: L1210; assay: Compound level in L1210 cells after 48 hours of incubation at initial concentration of 100 uM is expressed as nmol/10e6 cells; assay type: functional, Mus musculus; set-up: unit: nmol/10^6 cells
[12] = system: L1210; assay: Compound was evaluated for its impact on spermidine levels after 48 hr at concentration 100 uM; assay type: functional, Mus musculus
[13] = molecular target: T2, Ornithine decarboxylase (Mus musculus) (UniProt P00860); assay: Inhibition of ornithine decarboxylase (ODC) activity; assay type: functional; set-up: concentration or dose not given beside the values
T2 sequence (whole entry): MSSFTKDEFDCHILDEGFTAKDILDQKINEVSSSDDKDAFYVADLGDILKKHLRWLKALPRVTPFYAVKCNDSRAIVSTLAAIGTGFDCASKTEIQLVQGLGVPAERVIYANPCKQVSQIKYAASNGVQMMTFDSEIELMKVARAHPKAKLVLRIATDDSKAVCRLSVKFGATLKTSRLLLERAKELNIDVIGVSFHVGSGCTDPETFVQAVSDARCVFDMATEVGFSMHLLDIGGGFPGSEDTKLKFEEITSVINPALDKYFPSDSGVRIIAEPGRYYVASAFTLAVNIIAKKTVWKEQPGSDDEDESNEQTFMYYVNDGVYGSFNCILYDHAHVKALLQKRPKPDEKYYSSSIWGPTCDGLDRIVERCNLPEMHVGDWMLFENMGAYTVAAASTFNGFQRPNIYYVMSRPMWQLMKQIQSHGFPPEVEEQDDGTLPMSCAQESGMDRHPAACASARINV

[14] = system: L1210; assay: Compound was evaluated for its impact on putrescine (Put) levels after 48 hr at concentration 500 uM; assay type: functional, Mus musculus
[15] = system: L1210; assay: Compound was evaluated for its impact on spermidine levels after 48 hr at concentration 1.5 uM; assay type: functional, Mus musculus
Procedure, shortened: (§2)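 L1210 suspension cultures were grown in RPMI-1640 with 10% NuSerum, 2% HEPES-MOPS and 1 mM aminoguanidine (37 °C, 5% CO2). Log-phase cells were treated for 48 h, then washed twice in cold RPMI-1640 and pelleted. Pellets were extracted with 0.6 N perchloric acid, and supernatants were held at −20 °C until HPLC. Polyamine levels are given as % of untreated controls.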

[16] = system: L1210; assay: Compound was evaluated for its impact on spermidine levels after 48 hr at concentration 0.3 uM; assay type: functional, Mus musculus; procedure, shortened: as §2
[17] = system: L1210; assay: (§3) Compound was evaluated for its impact on spermine levels uM; assay type: functional, Mus musculus
[18] = system: L1210; assay: as §3; assay type: functional, Mus musculus; remark: listed apart in the source
[19] = system: L1210; assay: Compound was evaluated for its impact on putrescine (Put) levels after 48 hr at concentration 0.3 uM; assay type: functional, Mus musculus; procedure, shortened: as §2
[20] = system: L1210; assay: Compound was evaluated for its impact on putrescine (Put) levels after 48 hr at concentration 1.5 uM; assay type: functional, Mus musculus; procedure, shortened: as §2
[21] = system: L1210; assay: Compound level in L1210 cells after 48 hours of incubation at initial concentration of 0.3 uM is expressed as nmol/10e6 cells; assay type: functional, Mus musculus
Procedure, shortened: (§4)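 Murine L1210 leukemia cells were kept in logarithmic growth as a suspension in RPMI-1640 with 10% NuSerum, 2% HEPES-MOPS buffer and 1 mM aminoguanidine, at 37 °C under 5% CO2. Log-phase cells were exposed to the analogue for 48 h. Intracellular analogue content is reported per 10^6 cells.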

[22] = system: L1210; assay: Compound level in L1210 cells after 48 hours of incubation at initial concentration of 1.5 uM is expressed as nmol/10e6 cells; assay type: functional, Mus musculus; procedure, shortened: as §4
[23] = system: S-adenosylmethionine decarboxylase (Mus musculus); assay: Effect of compound on S-Adenosyl-methionine decarboxylase (AdoMetDC) activity expressed as percent of untreated control for (AdoMetDC) (1 uM at 6 hr)
[24] = system: L1210; assay: Compound was evaluated for its impact on spermine […] levels after 48 hr at concentration 100 uM; assay type: functional, Mus musculus; procedure, shortened: as §2
[25] = molecular target: T2, Ornithine decarboxylase (Mus musculus); assay: Effect of compound on ornithine decarboxylase (ODC)activity expressed as percent of untreated control for ODC (1 uM at 4 h(or 48h))
Procedure, shortened: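 L1210 cells exposed to 1 μM analogue for 4 h, or for 48 h in some cases. ODC activity measured as 14CO2 released from [14C]carboxyl-labeled L-ornithine and expressed as % of untreated control.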

Sequence of Spermidine/spermine N(1)-acetyltransferase (SAT) (Mus musculus) (P48026 whole entry, looked up): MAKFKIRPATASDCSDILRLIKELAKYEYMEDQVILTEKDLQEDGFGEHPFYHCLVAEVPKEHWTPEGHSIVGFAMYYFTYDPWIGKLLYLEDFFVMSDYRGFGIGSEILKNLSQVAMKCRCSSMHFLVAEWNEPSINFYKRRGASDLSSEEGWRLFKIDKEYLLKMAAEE
Sequence of Spermidine/spermine N(1)-acetyltransferase (SAT) (Mus musculus) (Q6P8J2 whole entry, looked up): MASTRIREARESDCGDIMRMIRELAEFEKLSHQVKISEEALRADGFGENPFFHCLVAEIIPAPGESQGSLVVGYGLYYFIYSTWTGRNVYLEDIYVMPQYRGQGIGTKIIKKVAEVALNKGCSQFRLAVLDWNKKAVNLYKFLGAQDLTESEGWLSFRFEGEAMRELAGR

| IC50 [4] | IC50 [5] | Activity [7] | Activity [10] | Activity [13] | Activity [23] | SMILES | Polyamine [1] | Polyamine [2] | Ki [3] | Polyamine [6] | Activity [8] | Polyamine [9] | Activity [11] | Polyamine [12] | Polyamine [14] | further results |
| --- | --- | --- | --- | --- | --- | --- | --- | --- | --- | --- | --- | --- | --- | --- | --- | --- |
| > 100 µM | 2500 nM | 49% | 200% | 6% | – | CNCCCNCCCNCCCNC | 0% | 36% | 5.6 µM | 3% | 1.84 | 27% | 2.14 | 5% | 0% | – |
| 0.3 µM | 35 nM | – | 120% | 20% | 39% | CCNCCCCNCCCCCNCCCCNCC | – | – | 6 µM | – | – | – | – | – | – | Polyamine [15]: 5%; Polyamine [16]: 61%; Polyamine [17]: 31%; Polyamine [18]: 70%; Polyamine [19]: 44%; Polyamine [20]: 0%; Activity [21]: 0.26; Activity [22]: 0.72 |
| > 100 µM | 3000 nM | – | – | 100% | 100% | CC(C)(C)NCCCCNCCCCNCCCCNC(C)(C)C | 83% | 94% | 56 µM | 58% | – | 72% | – | 85% | 55% | – |
| > 100 µM | 1200 nM | 100% | 180% | 100% | – | CC(C)NCCCNCCCNCCCNC(C)C | 10% | – | 40 µM | 12% | – | 53% | – | 26% | 0% | Polyamine [24]: 64% |
| > 100 µM | 320 nM | 45% | 140% | 4% | – | CNCCCCNCCCCNCCCCNC | 0% | 30% | 0.97 µM | 0% | 1.03 | 27% | 1.49 | 0% | 0% | – |
| – | – | 27% | 150% | – | – | CCNCCCNCCCCNCCCN | – | – | – | – | – | – | – | – | – | Activity [25]: 10% |
